CDK5 p35 inh = inhibitors of human CDK5/p35 kinase; Q00535+Q15078; inhibition, % at 10 µM; Recombinant CDK5/p35, ADP-Glo luminescence, 60 min; actives 0.01% (n = 330,000);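 active means highest replicate inhibition of at least 50% and at least 75% of replicates reaching 50%; inconclusive means only one of the two criteria met; inactive means both criteria failed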;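 further: plate controls were DMSO neutral control for no effect and GW8510 at 10 µM for full effect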
NSD2 HMT inh = NSD2 (human) methyltransferase inhibition. NSD2 peptide methylation, AlphaScreen, 120 min. inhibition, % at 12.5 µM. actives 0.54% (n = 310,000). AID 743445
dFosB activator = enhances mouse delta FosB homodimer DNA binding. P13346. purified delta FosB, TAMRA-CDK5 oligo fluorescence polarization; percent of positive-control signal above neutral wells. activation, % at 25 µM. actives 0.99% (n = 340,000). AID 493131;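 active means mean activation above about 17%, with every replicate also reaching it, limit read from the data, passing the limit was not always enough; inconclusive means only one of the two conditions met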
SR-BI HDL uptake = inhibitors of mouse SR-BI mediated HDL lipid uptake; ldlA[mSR-BI] CHO cells, DiI-HDL uptake fluorescence, 3 h; inhibition, % at 12.5 µM; actives 0.96% (n = 320,000);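 active means mean replicate inhibition of at least 70% and a set share of replicates each scoring 70 or more; inconclusive means meets just one of the two criteria; inactive means fails both criteria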;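 further: 0% = median of neutral control wells and 100% = median of positive control wells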
Target sequence (Q61009 whole entry, looked up): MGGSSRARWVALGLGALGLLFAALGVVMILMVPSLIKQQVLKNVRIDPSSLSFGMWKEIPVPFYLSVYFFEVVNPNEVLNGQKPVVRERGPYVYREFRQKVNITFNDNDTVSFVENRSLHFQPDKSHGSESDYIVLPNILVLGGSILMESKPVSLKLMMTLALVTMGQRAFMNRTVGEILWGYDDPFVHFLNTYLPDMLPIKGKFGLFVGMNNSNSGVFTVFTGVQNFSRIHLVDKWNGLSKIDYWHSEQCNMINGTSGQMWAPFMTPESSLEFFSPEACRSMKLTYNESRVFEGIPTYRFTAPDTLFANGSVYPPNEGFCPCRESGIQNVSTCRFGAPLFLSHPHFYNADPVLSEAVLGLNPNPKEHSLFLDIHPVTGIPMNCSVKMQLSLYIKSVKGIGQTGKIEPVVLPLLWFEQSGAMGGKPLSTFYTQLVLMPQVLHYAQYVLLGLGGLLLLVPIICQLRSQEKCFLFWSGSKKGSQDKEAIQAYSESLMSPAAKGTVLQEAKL
Dyrk1A ADPGlo = Dyrk1A (rat) kinase inhibition; Q63470; ADP-Glo luminescence, NFATc1 peptide; inhibition, % at 12.5 µM; actives 0.43% (n = 310,000); AID 504441;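 further: plate controls were vehicle with enzyme for no effect and no enzyme for full effect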
SR-BI DiI-HDL act = activators of SR-BI mediated HDL lipid uptake; CHO ldlA[mSR-BI] cells, DiI-HDL uptake fluorescence, 3 h; 100 = double the neutral-control signal; activation, % at 12.5 µM; actives 0.096% (n = 320,000);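 active means mean replicate activation of at least 60% and every replicate at or above 60%; inconclusive means mean or all-replicate condition met, but not both; inactive means mean below 60% and not all replicates reaching 60%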;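 further: 0% = median plate neutral-control signal and 100% = twice that signal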
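Test system: SR-BI-overexpressing, LDLR-lacking CHO cells; Medium: Ham's F12 with 0.5% BSA, HEPES 25 mM, pH 7.4; Schedule: 3 h, 37 °C; Technique: bottom-read fluorescence, 550/595 nm.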
Numbers without * were called inactive; ? = inconclusive; . = no result shown. Rows were chosen to be rich in hits. Some 2.5% of all compounds tested hit in one or more screens of this group. Unless noted, no stated cut-off is given here; in the data, active means inhibition above about 50%; inactive means the rest.

SMILES | CDK5 p35 inh | NSD2 HMT inh | dFosB activator | SR-BI HDL uptake | Dyrk1A ADPGlo | SR-BI DiI-HDL act
Cc1ccc(-n2nc(C)cc2NC(=O)c2ccc(C)s2)cc1 | 0 | 0 | -7 | 87* | 0 | -87
Cc1ccccc1C(=O)O/N=C(\N)c1ccccc1 | 12 | -1 | -6 | . | 55* | .
CN1/C(=C\C=C(C#N)C#N)C(C)(C)c2ccccc21 | 0 | 2 | 113* | 6 | -4 | -6
COc1ccc(-c2cc3cc(OC)c(OC)cc3c(C)n2)cc1 | -5 | -1 | -28 | 80* | -3 | -43
COc1ccc(C(=O)NC2CCCc3ccccc32)cc1 (centres undefined) | 0 | -3 | -2 | . | -7 | .
COc1ccccc1NC(=O)c1ccc(NC(=O)c2cc3c(s2)CCC3)cc1 | 0 | -4 | -13 | 73* | -4 | -73
O=C(Nc1nnc(CSCc2ccc(F)cc2)s1)c1cccc([N+](=O)[O-])c1 | 0 | -2 | -11 | -20 | 53* | 20
O=C1NNC(c2ccccc2)=N/C1=C\c1ccccc1Cl | -4 | 93* | -11 | 16 | 22 | -16
COC(=O)NC(=C(Cl)Cl)S(=O)(=O)c1ccccc1 | 0 | 5 | -3 | -73 | -4 | 73*
C/C(=N\Nc1ccc([N+](=O)[O-])cc1)c1ccc2c(c1)OCO2 | 1 | -2 | 1 | 52 | 3 | -52
CCOc1ccccc1NC(=O)c1cccc2ccccc12 | 0 | -3 | -1 | 70* | . | -70
Cc1ccc(S(=O)(=O)N2c3ccccc3C[C@H]2CCC(=O)c2ccccc2)cc1 | . | 22 | . | . | . | .
O=C(COC(=O)/C=C/c1cccc(Cl)c1)NCCc1ccc(Cl)cc1Cl | 1 | 4 | -15 | -83 | -8 | 83*
c1ccc2c(-c3nn[nH]n3)cccc2c1 | . | -2 | 1 | -32 | -4 | 32
Nc1nc(NCCCN2CCOCC2)nc(Nc2cccc(Cl)c2)c1[N+](=O)[O-] | 0 | 3 | 63* | 19 | 0 | -19
CCc1ccc2nc(N(CCCN(C)C)C(=O)c3ccc(S(=O)(=O)N4CCCC4)cc3)sc2c1 | 2 | 3 | 7 | -17 | 3 | 17
COc1ccc(NC(=O)CCC(=O)N(Cc2ccc(OC)c(OC)c2)c2nccs2)c(OC)c1 | -2 | 3 | -10 | 30 | 2 | -30
O=C1Nc2ccc(Br)cc2C1=Nc1cccnc1 | . | 67* | . | . | . | .
CON=C(C(=O)NC1C(=O)N2C(C(=O)O)=C(CSc3nc(=O)c(=O)[nH]n3C)CSC12)c1csc(N)n1 (centres undefined) | -2 | . | -2 | -5 | -10 | 5
CC(C)CC(CCOCCO)NC(=O)OCc1ccccc1[N+](=O)[O-] (centres undefined) | . | -3 | . | . | . | .
O=C(Nc1ccc(N2CCOCC2)cc1)c1cc(-c2ccncc2)nc2ccccc12 | 1 | 2 | -5 | 62 | 0 | -62
O=C(Nc1nccs1)C1CCCN1/C=C/C(=O)C(F)(F)F (centres undefined) | 0 | 0 | -5 | 18 | 0 | -18
COCCN(C(=O)c1cc(Cl)nc2ccccc12)c1c(N)n(Cc2ccccc2)c(=O)[nH]c1=O | 1 | 1 | -3 | -16 | . | 16
CC(C)CN(C(=O)CCNC(=O)c1ccccc1Cl)C1CCS(=O)(=O)C1 (centres undefined) | -1 | 0 | -1 | -44 | . | 44
CCOC(=O)c1cc(C(=O)OCC)c(=O)[nH]c1C | -1 | -2 | 1 | -1 | 0 | 1
SMILES | CDK5 p35 inh | NSD2 HMT inh | dFosB activator | SR-BI HDL uptake | Dyrk1A ADPGlo | SR-BI DiI-HDL act
CCOc1ccccc1/C=C/c1onc(C)c1S(=O)(=O)N1CCC(C(=O)NC)CC1 | -1 | . | -18 | ? | 15 | -72
CC12CCC(C(=O)N(CSC(=S)N/N=C\c3ccccc3O)C1=O)C2(C)C (centres undefined) | 0 | 1 | -12 | 104* | -3 | -104
Cc1ccc(C(=O)O/N=C(\N)c2ccccn2)c(C)c1 | 51* | 4 | -9 | -9 | 47 | 9
CCOC(=O)c1cc2c(C(F)(F)F)cc(-c3ccccc3)nc2o1 | -2 | 0 | -3 | 76* | 5 | -76
COc1cc(/C=C2\N=C(C)OC2=O)cc(OC)c1OC | 0 | 5 | 5 | -31 | -1 | 31
Cc1ccc(SC2=C(N(C)C)C(=O)c3ccccc3C2=O)cc1 | 2 | 93* | -8 | 21 | 11 | -21
CCOc1ccc2c(c1)C(C)=CC(C)(C)N2C(=O)Nc1ccccc1F | 0 | 65* | 0 | -26 | 7 | 26
Cc1cccc2sc(NC(=O)c3cc(S(=O)(=O)N(C)C)ccc3N3CCCC3)nc12 | 0 | -2 | -4 | 76* | 0 | -76
COc1ccc(-c2oc(/N=C/N3CCOCC3)c(C#N)c2-c2ccc(OC)cc2)cc1 | 0 | 2 | -5 | 72* | 1 | -72
CCN(CC)CCNc1ccc(CO)c2sc3ccccc3c(=O)c12 | -2 | . | 4 | 6 | 15 | -6
CCOc1ccc(NC(=O)COC(=O)c2cc([N+](=O)[O-])ccc2N2CCOCC2)cc1 | -4 | 3 | -5 | 48 | 4 | -48
O=C(NCc1ccc(C(=O)N2CCOCC2)cc1)c1cccc(Br)c1 | . | 29 | . | . | . | .
O=C(Nc1ccncc1)c1ccc(Cl)c(S(=O)(=O)N2CCCC2)c1 | -2 | 0 | -6 | 1 | 7 | -1
Fc1ccc(Nc2nc(-c3ccncc3)nc3ccccc23)cc1 | 0 | 0 | -10 | 78* | -2 | -78
CC(=O)Nc1ccc(NC(=O)CSc2nnnn2-c2ccc3c(c2)OCCO3)cc1 | -1 | -2 | 87* | -11 | -7 | 11
CC(=O)c1c(C)[nH]c(C(=O)Nc2ccc(Cl)c(S(=O)(=O)N(C)C)c2)c1C | 0 | 27 | -33 | 82* | 0 | -82
NC(=O)c1c(NC(=O)CN2CCCC2)sc2c1CCCC2 | 0 | -1 | 2 | 11 | 8 | -11
C=CCNc1nc(Nc2ccc([N+](=O)[O-])cc2)nc(OC)n1 | -8 | 0 | 9 | 10 | -12 | -10
Cc1cc(C)cc(C(=O)NCC(=O)N2CCC3(CC2)NCCc2[nH]cnc23)c1 | 0 | -1 | -2 | -7 | 3 | 7
CCN(CC(=O)NCc1cccs1)C(=O)c1ccc(NS(=O)(=O)c2ccc(C(C)=O)cc2)cc1 | -1 | -3 | -11 | -18 | -2 | 18
CCCCCn1c(N)c(-c2nc3ccccc3s2)c2c([N+](=O)[O-])nn(C)c(=O)c21 | -1 | 6 | -2 | 84* | 2 | -84
CCn1cnc2c1c(=O)n(CC(=O)NCC(C)C)c(=O)n2Cc1ccccc1 | -1 | 0 | 1 | 4 | 2 | -4
